B2AR ag = activates human beta-2 adrenergic receptor causing internalization; P07550; Am2.2-beta2AR cells, FAP receptor internalization, flow cytometry; response, % (test concentration not listed); actives 0.43% (n = 340,000);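 active = response above a set limit, near 3 SD of response in nonfluorescent compounds, cut at about 42% in these data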
Target sequence (P07550 whole entry, looked up): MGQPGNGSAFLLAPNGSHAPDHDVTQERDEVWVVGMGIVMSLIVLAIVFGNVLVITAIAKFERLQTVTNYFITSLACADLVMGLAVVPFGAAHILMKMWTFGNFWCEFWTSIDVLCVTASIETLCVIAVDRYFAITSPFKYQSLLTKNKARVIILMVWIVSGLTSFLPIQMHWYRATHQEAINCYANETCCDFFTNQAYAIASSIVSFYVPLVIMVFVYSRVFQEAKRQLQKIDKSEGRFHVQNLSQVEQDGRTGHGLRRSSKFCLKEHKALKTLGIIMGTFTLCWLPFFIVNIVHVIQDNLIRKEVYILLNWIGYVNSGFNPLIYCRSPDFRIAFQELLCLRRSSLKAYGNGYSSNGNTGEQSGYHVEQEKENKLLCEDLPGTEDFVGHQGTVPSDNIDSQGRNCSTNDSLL
MEKK3 PB1 HTS = modulators (inhibitors or enhancers) of MEK5 binding to human MEKK3 PB1 domain; bead-based flow cytometry, Alexa488-MEK5 binding to MEKK3; actives lie on both sides; 0 = blocked by unlabeled MEK5, 100 = vehicle; binding response (% of control), % at 10 µM; actives 1.4% (n = 290,000); AID 1529;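 active = binding response more than 3 SD above or below the average of its plate-row segment, actives on both sides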;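 note: Alexa488 bead fluorescence after subtracting the streptavidin-only scavenger bead signal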
ATG4B inh = blocks human ATG4B protease cleavage of LC3 substrate; Q9Y4P1; ATG4B cleavage of LC3-PLA2, NBD-HPC fluorescence, 1 h; inhibition, % at 8.33 µM; actives 0.51% (n = 340,000); in the data active = inhibition above about 40%
MEKK2wt PB1 HTS = raises or lowers MEK5 binding to wildtype human MEKK2 PB1 domain; Q9Y2U5; bead flow cytometry, Alexa488-MEK5 binding to MEKK2 WT; actives lie on both sides; binding response (% of control), % at 10 µM; actives 1.1% (n = 290,000); AID 1531; in the data active = binding response below about 67% or above about 130%
MEKK2 mut-MEK5 = signal of MEK5 binding to mutant human MEKK2 PB1 domain | percent response, % at 10 µM | bead flow cytometry, Alexa488-MEK5 binding to MEKK2 mutant | actives 0.35% (n = 290,000); in the data active = percent response above about 24%, passing the limit was not always enough
Dynein transport = blocks dynein driven cargo transport along microtubules; 3617.4 mouse cells, GR-EGFP nuclear translocation imaging; test concentration mostly 20 µM; stimulated with dexamethasone, 1 µM; stronger effect = lower value; z-score, hits read low; actives 0.47% (n = 220,000); AID 1381;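 active = plate z-score of nuclear minus cytoplasmic receptor signal below a set negative limit, without overly bright fluorescence or cell loss, cut at about -3.5 in these data, passing the limit was not always enough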;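 note: z-score of nuclear minus cytoplasmic ring GR-EGFP intensity difference per well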
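Buffer or medium: tetracycline-free induction medium containing charcoal-stripped FBS / Reagent: dexamethasone agonist, 1.0 µM final, for 30 min / Technique: automated 10x imaging of fixed Hoechst-stained cells / Times: induction 48 h, compound 1 h, agonist 30 min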
MEKK2wt confirm = raises or lowers MEK5 binding to wildtype human MEKK2, retest; shares compounds with MEKK3 PB1 HTS; bead flow cytometry, Alexa488-MEK5 binding to MEKK2 WT; actives lie on both sides; binding response (% of control), % at 10 µM; actives 2.4% (n = 5,900); in the data active = binding response below about 16% or above about 210%; inactive = in between
MEKK2mut confirm = signal of MEK5 binding to mutant human MEKK2, retest | actives 2% (n = 5,900) | shares compounds with MEKK3 PB1 HTS | bead flow cytometry, Alexa488-MEK5 binding to MEKK2 mutant | percent response, % at 10 µM; in the data active = percent response mostly above about 71%, no sharp cut-off; inactive = mostly below about 38%;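 note: higher means compound restores mutant binding toward wildtype level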
MEKK3 confirm = MEKK3-MEK5 PB1 inhibition, single concentration confirmation; shares compounds with MEKK3 PB1 HTS; bead flow cytometry, Alexa488-MEK5 binding to MEKK3; stronger effect = lower value; binding response (% of control), % at 10 µM; actives 1.8% (n = 5,900);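 active = binding response below 72% of control, or above a set upper limit, though filed actives all read lower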
Large screens that a line does not name were inactive (follow-up assays come after a bar, where shown); [ ] = remark or other dose. Rows were chosen to be rich in hits. Some 2.9% of all compounds tested hit in one or more screens of this group.

CC12CN3CC(C)(CN(C1)C3c1ccc(F)cc1)C2 (stereo unspecified)	MEKK3 PB1 HTS 130 | MEKK2wt confirm inactive | MEKK2mut confirm inactive | MEKK3 confirm inactive
COc1cc(/C=C\C(=O)O)cc(S(=O)(=O)N2CCCCCC2)c1OC	none (no result: Dynein transport)
Cc1ccc(-n2c(C)cc(C(=O)COc3cccnc3[N+](=O)[O-])c2C)cc1	MEKK3 PB1 HTS 152.0 | MEKK2wt confirm inactive | MEKK2mut confirm inactive | MEKK3 confirm inactive
CCCCn1c(N)c(N(CCC(C)C)C(=O)CSc2nc3ccccc3n2C)c(=O)[nH]c1=O	none (no result: MEKK3 PB1 HTS, MEKK2wt PB1 HTS, MEKK2 mut-MEK5, Dynein transport)
Cc1csc2ncc(C(=O)NCCC(c3ccccc3)c3ccccc3)c(=O)n12	MEKK3 PB1 HTS 130 | MEKK2wt confirm inactive | MEKK2mut confirm inactive | MEKK3 confirm inactive
O=[N+]([O-])c1ccc2nc(SCc3cn4ccccc4n3)[nH]c2c1	none
CCCCc1nc2sc3c(SCCN(C)C)ncnc3c2c2c1CCC2	MEKK2wt PB1 HTS 152.0 | MEKK2wt confirm inactive | MEKK2mut confirm inactive | MEKK3 confirm inactive
COc1ccc(OCC(=O)Nc2ccc3c(c2)nc(CCN2CCOCC2)n3C)cc1	MEKK3 PB1 HTS inconclusive, MEKK2wt PB1 HTS inconclusive
CN1CCN(CC(O)COc2ccc(C34CC5CC(CC(C5)C3)C4)cc2)CC1 (stereo unspecified)	MEKK2wt PB1 HTS 235, MEKK2 mut-MEK5 56 | MEKK2wt confirm inactive | MEKK2mut confirm 81 | MEKK3 confirm inactive
Cc1ccc(NC(=O)CSc2nc(=O)n(CCN3CCOCC3)c3c2CCCC3)cc1	none (no result: MEKK3 PB1 HTS, MEKK2wt PB1 HTS, MEKK2 mut-MEK5, Dynein transport)
O=C(COc1ccccc1[N+](=O)[O-])N/N=C/c1ccc(O)cc1	MEKK3 PB1 HTS 136.0 | MEKK2wt confirm inactive | MEKK2mut confirm inactive | MEKK3 confirm inactive
Clc1ccc(OCCn2ccnc2)c(Cl)c1	none
Cc1ccc(C)c(NC(=S)NNC(=O)c2csc3c2CCCC3)c1	none
CN(C)CCCN(C(=O)/C=C/c1cccs1)c1nc2ccc(F)cc2s1	MEKK2wt PB1 HTS 152 | MEKK2wt confirm inactive | MEKK2mut confirm inactive | MEKK3 confirm inactive
CC1Cc2ccccc2N1C1=CC(=O)CCC1 (stereo unspecified)	MEKK3 PB1 HTS 0.0[inhibitor], MEKK2wt PB1 HTS 0.0[inhibitor] | MEKK2wt confirm inactive | MEKK2mut confirm inactive | MEKK3 confirm inactive
CCOc1ccc(N2CC(C(=O)NCCCc3ccccc3)CC2=O)cc1 (stereo unspecified)	none (no result: MEKK3 PB1 HTS, MEKK2wt PB1 HTS, MEKK2 mut-MEK5, Dynein transport)
Cc1nc(SCC(O)CO)c([N+](=O)[O-])[nH]1 (stereo unspecified)	MEKK2wt PB1 HTS 138 | MEKK2wt confirm inactive | MEKK2mut confirm inactive | MEKK3 confirm inactive
COc1ccc(C2C(C(=O)N3CCCCC3)CC(=O)N2c2ccc(OC)cc2)cc1 (stereo unspecified)	MEKK3 PB1 HTS 127 | MEKK2wt confirm inactive | MEKK2mut confirm inactive | MEKK3 confirm inactive
COc1cc(O)c(C(CCN2CCOCC2)c2ccc3c(c2)OCO3)c(OC)c1 (stereo unspecified)	none
C(=N\n1cnnc1)/c1cn(Cc2ccccc2)c2ccccc12	none
CCn1cc(C(=O)NCCc2ccc(OC)cc2)c(=O)c2ccc(C)nc21	none (no result: Dynein transport)
Cc1ccc(S(=O)(=O)N(C)c2ccc(OCC(=O)NCC3(N(C)C)CCCCC3)cc2)cc1	none (no result: MEKK3 PB1 HTS, MEKK2wt PB1 HTS, MEKK2 mut-MEK5, Dynein transport)
Fc1ccc(/C=C\c2nccc3c2[nH]c2ccccc23)cc1	MEKK2wt PB1 HTS 195 | MEKK2wt confirm inactive | MEKK2mut confirm inactive | MEKK3 confirm inactive
CCOC(=O)c1c(O)cc(C)cc1Nc1ccccc1	none (no result: Dynein transport)
Cc1cc(C)c(NC(=O)c2cccc(NC(=O)c3ccco3)c2)c(C)c1	none (no result: Dynein transport)
CCOC(=O)Cc1csc(NC(=S)NC(=O)c2ccccc2)n1	none
CCOC(=O)c1c(-c2ccccc2)csc1NC(=O)/C(C#N)=C\c1ccc(O)c(OC)c1	none (no result: B2AR ag, MEKK3 PB1 HTS, MEKK2wt PB1 HTS, MEKK2 mut-MEK5, Dynein transport)
CNC[C@H](Cc1ccccc1)NC[C@@H](Cc1cccc2ccccc12)NCCc1ccc(C)cc1	B2AR ag 98, MEKK2wt PB1 HTS 364, MEKK2 mut-MEK5 120 (no result: Dynein transport) | MEKK2wt confirm 255 | MEKK2mut confirm 100 | MEKK3 confirm inactive
CC(=O)c1c(C)[nH]c(C(=O)N(C)CC(=O)Nc2ccc(Cl)c(C(F)(F)F)c2)c1C	none (no result: Dynein transport)
Cc1cccc2nc(CSc3nc4ccc([N+](=O)[O-])cc4[nH]3)cn12	MEKK3 PB1 HTS 151 | MEKK2wt confirm inactive | MEKK2mut confirm inactive | MEKK3 confirm inactive
Cc1cccc(C(=O)N2CCN(c3ncnc4c3cnn4-c3ccccc3)CC2)c1	MEKK2 mut-MEK5 24 | MEKK2wt confirm inactive | MEKK2mut confirm inactive | MEKK3 confirm inactive
NC(=NCCc1ccccc1)NS(=O)(=O)c1ccc2ccccc2c1	none
CCOC(=O)C1=C(C)N(C)C(C)=C(C(=O)OCC)C1c1ccc(Cl)cc1	MEKK3 PB1 HTS 130 | MEKK2wt confirm inactive | MEKK2mut confirm inactive | MEKK3 confirm 46
O=C(CSc1nc2ccccc2s1)Nc1cc(S(=O)(=O)N2CCOCC2)ccc1Cl	MEKK3 PB1 HTS 129 | MEKK2wt confirm inactive | MEKK2mut confirm inactive | MEKK3 confirm inactive
O=C(COC(=O)c1cccnc1Cl)NC(=O)c1ccc(OC(F)F)cc1	none (no result: MEKK3 PB1 HTS, MEKK2wt PB1 HTS, MEKK2 mut-MEK5, Dynein transport)
Fc1ccc(C2CC(c3cccs3)=NN2C(=S)Nc2ccccc2)cc1 (stereo unspecified)	none
